Assay results taken from ChEMBL document CHEMBL2203196, “Synthesis, antiproliferative and apoptotic activities of N-(6(4)-indazolyl)-benzenesulfonamide derivatives as potential anticancer agents” (Eur J Med Chem, 2012).
The source made the active and inactive calls. No cut-off for these calls is given here.

Key:
A2780 [1] = assay: Induction of apoptosis in human A2780 cells assessed as change in nuclear morphology at IC50 after 3 days by DAPI staining-based fluorescence microscopy relative to control; assay type: functional
Summary of the method: (§1)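 Cells plated at 5000–10000/well, left 6–8 h, then treated at MTT-derived IC₅₀ or IC₉₀; washed in cold PBS, fixed in 70% ethanol at 4 °C, stained with DAPI just before microscopy; percent apoptotic segmented nuclei scored against untreated controls; mean ± SD of 4–6 data.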

A2780 [2] = assay: Upregulation of Bax expression in human A2780 cells at IC50 after 48 hrs by Western blot analysis; assay type: functional, cell-based
Summary of the method: (§2)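 A2780 cells treated at IC₅₀ and harvested at 24, 48, 72 h; lysed 30 min at 4 °C in 1% Triton X-100, 0.15 M NaCl, 10 mM Tris pH 7.4 with protease inhibitors; Bradford protein assay; 50 µg protein resolved on 12% SDS-PAGE, transferred to nitrocellulose, Ponceau S loading check, blocked overnight 2% BSA in TBST at 4 °C, probed for p53 or bax.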

A2780 [3] = assay: Cell cycle arrest in human A2780 cells assessed as accumulation at G2/M phase at IC50 after 72 hrs by propidium iodide staining-based FACS flow cytometry (reference value: 23.1 +/- 2.5 %); assay type: functional
A2780 [4] = assay: Upregulation of p53 expression in human A2780 cells at IC50 after 24 hrs by Western blot analysis; assay type: functional, cell-based; summary of the method: as §2
A2780 [5] = assay: Cell cycle arrest in human A2780 cells assessed as accumulation at S phase at IC50 after 72 hrs by propidium iodide staining-based FACS flow cytometry (reference value: 25.9 +/- 4.7 %); assay type: functional
A2780 [6] = assay: Cell cycle arrest in human A2780 cells assessed as accumulation at G0/G1 phase at 6.8 to 102.3 uM after 72 hrs by propidium iodide staining-based FACS flow cytometry (reference value: 51 +/- 6.2 %); assay type: functional
A2780 [7] = assay: Cell cycle arrest in human A2780 cells assessed as accumulation at G0/G1 phase at IC50 after 72 hrs by propidium iodide staining-based FACS flow cytometry (reference value: 51 +/- 6.2 %); assay type: functional
A549 [8] = assay: Induction of apoptosis in human A549 cells assessed as change in nuclear morphology at IC50 after 3 days by DAPI staining-based fluorescence microscopy relative to control; assay type: functional; summary of the method: as §1
A2780 [9] = assay: Cell cycle arrest in human A2780 cells assessed as accumulation at S phase at 6.8 to 102.3 uM after 72 hrs by propidium iodide staining-based FACS flow cytometry (reference value: 25.9 +/- 4.7 %); assay type: functional
A2780 [10] = assay: Cell cycle arrest in human A2780 cells assessed as cells with > 4n chromosomes at 6.8 to 102.3 uM after 72 hrs by propidium iodide staining-based FACS flow cytometry; assay type: functional
P388 [11] = assay: Induction of apoptosis in mouse P388 cells assessed as change in nuclear morphology at 0.97 to 957 uM after 3 days by DAPI staining-based fluorescence microscopy relative to control; assay type: functional; summary of the method: as §1
P388 [12] = assay: Cytotoxicity against mouse P388 cells after 72 hrs by MTT assay; assay type: functional, cell-based; conditions: P388, 72 h
Summary of the method: (§3)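 Cells plated at 900–1800/well for exponential growth, centrifuged 275 g 2 min, left 6–8 h, then exposed 72 h to at least 5 concentrations (1:10 serial dilutions) in duplicate; MTT read-out; IC₅₀ from single concentration–response curves; mean ± SD of 3–9 experiments.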

A549 [13] = assay: Cytotoxicity against human A549 cells after 72 hrs by MTT assay; assay type: functional, cell-based; conditions: A549, 72 h; summary of the method: as §3
A2780 [14] = assay: Cell cycle arrest in human A2780 cells assessed as accumulation at G2/M phase at 6.8 to 102.3 uM after 72 hrs by propidium iodide staining-based FACS flow cytometry (reference value: 23.1 +/- 2.5 %); assay type: functional
A2780 [15] = assay: Cytotoxicity against human A2780 cells after 72 hrs by MTT assay; assay type: functional, cell-based; conditions: A2780, 72 h; summary of the method: as §3
A2780 [16] = assay: Induction of apoptosis in human A2780 cells assessed as change in nuclear morphology at 0.97 to 957 uM after 3 days by DAPI staining-based fluorescence microscopy relative to control; assay type: functional; summary of the method: as §1
A549 [17] = assay: Induction of apoptosis in human A549 cells assessed as change in nuclear morphology at 0.97 to 957 uM after 3 days by DAPI staining-based fluorescence microscopy relative to control; assay type: functional; summary of the method: as §1
P388 [18] = assay: Induction of apoptosis in mouse P388 cells assessed as change in nuclear morphology at IC50 after 3 days by DAPI staining-based fluorescence microscopy relative to control; assay type: functional; summary of the method: as §1
A549 [19] = assay: Induction of apoptosis in human A549 cells assessed as change in nuclear morphology at > 200 uM after 3 days by DAPI staining-based fluorescence microscopy relative to control; assay type: functional; summary of the method: as §1
A2780 [20] = assay: Induction of apoptosis in human A2780 cells assessed as change in nuclear morphology at > 200 uM after 3 days by DAPI staining-based fluorescence microscopy relative to control; assay type: functional; summary of the method: as §1

SMILES | Activity (A2780 [1]) | Activity (A2780 [2]) | Activity (A2780 [3]) | Activity (A2780 [4]) | Activity (A2780 [5]) | Activity (A2780 [6]) | Activity (A2780 [7]) | Activity (A549 [8]) | Activity (A2780 [9]) | Activity (A2780 [10]) | Activity (P388 [11]) | IC50 (P388 [12]) | IC50 (A549 [13]) | Activity (A2780 [14]) | IC50 (A2780 [15]) | Activity (A2780 [16]) | Activity (A549 [17]) | Activity (P388 [18]) | Activity (A549 [19]) | Activity (A2780 [20])
COc1ccc(S(=O)(=O)Nc2cccc3[nH]nc(Cl)c23)cc1 | 23.6% | Active | 25.9% | Active | 18% | 9.4% | 56.1% | 34.3% | 7.8% | 12.8% | 74% | 0.5 µM | 1.83 µM | 70.1% | 0.86 µM | 46.6% | 70.8% | 11.5% | – | –
CCOc1ccc(NS(=O)(=O)c2ccc(C)cc2)c2cn(C)nc12 | 33.5% | – | 29.3% | – | 27.3% | 9.9% | 43.5% | 22.3% | 13.7% | 12% | 94.3% | 4.19 µM | 14.4 µM | 64.5% | 8.34 µM | – | – | 10.3% | 54.3% | 51.5%
CCOc1ccc(NS(=O)(=O)c2ccc(C)cc2)c2[nH]ncc12 | 12.5% | Active | 33.7% | Active | 12.6% | 8.9% | 53.7% | 18.8% | 8.2% | 11.6% | 56% | 5.7 µM | 25.1 µM | 71.4% | 8 µM | – | 24.9% | 19% | – | 27%
C=CCn1cc2ccc(NS(=O)(=O)c3ccc(C)cc3)cc2n1 | 19.3% | Active | 24.2% | Active | 9.8% | 10.8% | 66% | 51.2% | 5.5% | 11.1% | 68.7% | 4.41 µM | 11.9 µM | 72.7% | 4.89 µM | – | – | 30% | 29.2% | 66.5%
CCOc1ccc(NS(=O)(=O)c2ccc(C)cc2)c2cn[nH]c12 | – | – | – | – | – | – | – | – | – | – | – | 43.5 µM | 58.5 µM | – | 55.1 µM | – | – | – | – | –
Cc1ccc(S(=O)(=O)Nc2cccc3c2cnn3C)cc1 | 7.3% | inactive | 23.7% | Active | 11.3% | 9.1% | 65% | 28% | 15% | 6.8% | 91.3% | 3.4 µM | 6.88 µM | 69.2% | 6.62 µM | – | – | 37.3% | 41.2% | 24%
CCOc1ccc(NS(=O)(=O)c2ccc(C)cc2)c2c(Br)n[nH]c12 | 12.8% | Active | 24.3% | Active | 14.2% | 10.2% | 61.5% | 2.8% | 10.3% | 8.1% | 87.5% | 5.21 µM | 17.5 µM | 71.5% | 10.5 µM | 34.3% | 32.3% | 9.8% | – | –
CCOc1ccc(NS(=O)(=O)c2ccc(OC)cc2)c2c(Cl)n[nH]c12 | 23.3% | Active | 26.9% | Active | 10.4% | 10.8% | 62.7% | 34.8% | 8.4% | 11.3% | 98% | 0.58 µM | 5.83 µM | 69.6% | 1.23 µM | 36.8% | 64.5% | 47.3% | – | –
C=CCn1ncc2c(NS(=O)(=O)c3ccc(C)cc3)ccc(OCC)c21 | – | – | – | – | – | – | – | – | – | – | – | 51.8 µM | 100 µM | – | 61.6 µM | – | – | – | – | –
Cc1ccc(S(=O)(=O)Nc2ccc3c[nH]nc3c2)cc1 | – | – | – | – | – | – | – | – | – | – | – | 71.3 µM | > 100 µM | – | 86.6 µM | – | – | – | – | –
Cc1ccc(S(=O)(=O)Nc2cccc3[nH]ncc23)cc1 | – | – | – | – | – | – | – | – | – | – | – | 85.5 µM | > 100 µM | – | > 100 µM | – | – | – | – | –
C=CCn1cc2ccc(NS(=O)(=O)c3ccc(C)cc3)c(OCC)c2n1 | – | – | – | – | – | – | – | – | – | – | – | 68.9 µM | > 100 µM | – | > 100 µM | – | – | – | – | –
Cc1ccc(S(=O)(=O)Nc2ccc3c(Br)n[nH]c3c2)cc1 | – | – | – | – | – | – | – | – | – | – | – | 66.6 µM | > 100 µM | – | 101 µM | – | – | – | – | –
Cc1ccc(S(=O)(=O)Nc2ccc3c(Br)nn(S(=O)(=O)c4ccc(C)cc4)c3c2)cc1 | – | – | – | – | – | – | – | – | – | – | – | 51.3 µM | 104 µM | – | 74.7 µM | – | – | – | – | –
Cc1ccc(S(=O)(=O)Nc2cccc3[nH]nc(Br)c23)cc1 | – | – | – | – | – | – | – | – | – | – | – | 53.9 µM | 82.4 µM | – | 70.9 µM | – | – | – | – | –
